STAT1 blocker – inhibitors of IFN-gamma induced STAT1 signaling; AID 920; NIH 3T3 STAT1-luciferase reporter, luminescence; inhibition, % at 5.5 µM; hit rate 0.35% among 200,000;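 active = inhibition above a set limit, the mean inhibition across all tested compounds plus 3 SD, cut at about 34% in these data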;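 also: 0% = IFN-gamma with DMSO and 100% = IFN-gamma with 300 µM nifuroxazide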
STAT3 blocker – inhibitors of IL-6 induced STAT3 signaling; inhibition, % at 5.5 µM; hit rate 0.89% among 190,000; U3A cells, IL-6 STAT3-luciferase reporter, luminescence; host cell line lacks STAT1; AID 862;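 active = inhibition above the mean inhibition across all screened compounds plus 3 SD, cut at about 44% in these data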;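 also: 0% = DMSO only wells and 100% = 100 µM nifuroxazide control wells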
STAT3 activator – increases IL-6 driven STAT3 reporter signal. hit rate 0.91% among 190,000. U3A cells, IL-6 STAT3-luciferase reporter, luminescence; 100% = signal with IL-6 EC80 alone. activation (% of control), % at 5.6 µM. AID 871;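 active = activation above the screen-wide mean of compound activation plus 3 SD, cut at about 130% in these data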;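 also: 0% = background luminescence of wells with medium and substrate only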
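Test system: STAT3-luciferase reporter U3A cells; Detection: reporter luminescence signal; Times: 1 h compound pre-exposure, 6 h IL-6 stimulation, 37 °C; Benchmarks: IL-6-only high control; Also added: IL-6 stimulus at 33 ng/mL final.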
STAT1 activator – STAT1 signaling activation; NIH 3T3 STAT1-luciferase reporter, IFN-gamma, luminescence; 100% = IFN-gamma alone, no compound; activation (% of control), % at 5.5 µM; hit rate 2.6% among 200,000;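 active = activation above the screen-wide mean activation plus 3 SD, cut at about 130% in these data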;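 also: raw ratio to IFN-gamma control signal so 100% means no change and 0% no light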
FLuc inhib CS – inhibits firefly luciferase, flagging false hits in luciferase inhibition screens. hit rate 1.5% among 200,000. ATPLite firefly luciferase biochemical luminescence, 10 min. AID 1006. inhibition, % at 10 µM. P08659;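 active = inhibition above about 50% when tested at 10 µM, limit read from the data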
Target sequence (P08659 whole entry, looked up): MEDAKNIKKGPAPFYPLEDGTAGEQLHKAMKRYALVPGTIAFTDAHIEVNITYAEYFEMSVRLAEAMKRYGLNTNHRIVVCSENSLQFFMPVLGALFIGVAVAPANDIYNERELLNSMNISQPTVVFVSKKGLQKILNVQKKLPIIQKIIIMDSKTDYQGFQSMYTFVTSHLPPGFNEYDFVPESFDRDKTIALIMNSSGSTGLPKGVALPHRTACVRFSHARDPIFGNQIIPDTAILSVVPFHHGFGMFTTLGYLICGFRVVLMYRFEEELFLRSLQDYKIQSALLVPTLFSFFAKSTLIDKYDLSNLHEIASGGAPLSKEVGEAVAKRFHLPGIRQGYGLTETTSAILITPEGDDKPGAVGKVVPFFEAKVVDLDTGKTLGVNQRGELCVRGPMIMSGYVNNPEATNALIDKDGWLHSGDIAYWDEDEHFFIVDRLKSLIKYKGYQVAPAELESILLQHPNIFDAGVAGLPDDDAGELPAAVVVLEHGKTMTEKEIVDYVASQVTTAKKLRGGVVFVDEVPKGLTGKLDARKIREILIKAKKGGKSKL
FLuc act counter – firefly luciferase counter-screen for stimulation assays. P08659. ATPlite luciferase biochemical, luminescence, 10 min; 0 = ATP-free wells, 1 = DMSO control. activation factor at 10 µM. 200,000 tested, under 10 active;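 active = luciferase activation factor, scaled between plate controls, of at least 2 with compound at 10 µM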
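System: luciferase plus luciferin reagent, cell-free; medium: PBS as buffer for the ATP substrate; dosing: test compounds dosed from 2 mM stocks in 100% DMSO; timing: 10 min post-reagent at room temperature; measured by: luminescence measurement of luciferase light output; evaluation: luciferase activation, seen as luminescence increase over controls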
* = called active by the depositor; · = no result given. Rows were chosen to be rich in hits. Some 4.9% of all compounds tested hit in one or more screens of this group.

SMILES	STAT1 blocker	STAT3 blocker	STAT3 activator	STAT1 activator	FLuc inhib CS	FLuc act counter
O=C1N/C(=C\c2ccccc2)c2ccccc21	-13	-4	108	112	15	0.8
CC1CCc2nc(NC(=O)CN3CCN(Cc4ccc5c(c4)OCO5)CC3)sc2C1 (stereo not drawn)	-2	4	100	102	-6	1.1
COC(=O)c1c(C)[nH]c(-c2csc(N)n2)c1C	-19	-1	102	116	3	1
Cc1nc2ccc(NC(=O)c3ccccc3)cc2s1	-32	5	98	131*	20	0.8
O=C(O/N=C(\c1ccccc1)c1ccncc1)c1ccccc1F	-6	1	102	104	-7	1.1
CCCc1noc(-c2ccc(-c3ccccc3)cc2)n1	-41	17	94	138*	28	0.7
COc1cccc(/C=N/Nc2cc(Cl)nc(C)n2)c1O	1	3	99	97	54*	0.5
COc1ccc(-c2nsc3c(N4CCN(C(=O)c5ccco5)CC4)ncnc23)cc1	-15	18	88	114	-6	1.1
O=c1oc(-c2ccccc2)nc2sc3c(c12)CCC3	-10	2	101	110	26	0.7
CCOC(=O)CS(=O)(=O)c1nc(-c2ccccc2)cc(C(F)(F)F)n1	43*	18	88	66	-5	1.1
Cc1nc2cc(C(=O)O)ccc2s1	-47	-21	127	143*	-6	1.1
CCOc1ccc(NC(=O)C(=S)NC2CCCCC2)cc1	-31	-3	105	126	0	1
O=C(CC1C(=O)NCCN1Cc1ccc(F)cc1)NCCCn1cccn1 (stereo not drawn)	1	-8	109	97	-6	1.1
CC(C)CC(=O)OCC(=O)Nc1ccccc1Sc1ccccc1	-6	0	103	105	-6	1.1
COC(=O)c1sc(NC(=O)c2oc3ccccc3c2C)nc1C	-48	-30	128	144*	6	0.9
O=Nc1c2ccc[nH]c-2c2ccc([N+](=O)[O-])cc12	-20	24	83	119	-7	1.1
Cc1cc(N/N=C/c2ccccc2O)nc(-c2ccccc2O)n1	6	-10	106	95	61*	0.4
NC(=O)c1c(NC(=O)c2cnccn2)sc2c1CCCC2	-41	9	95	135*	34	0.7
Cc1[nH]n(-c2ccccc2)c(=S)c1C=Nc1ccc([N+](=O)[O-])cc1	11	-16	114	90	12	0.9
CN1CCC(=NNC(=O)c2cn(-c3ccccc3)nc2-c2ccccc2)CC1	4	5	97	95	0	1
Cc1cccc(-c2nnc(-c3ccccc3)o2)c1	-35	-15	118	132*	36	0.6
COc1cc(/C=N/NC(=O)Nc2ccccc2)ccc1OC(C)=O	-48	-19	118	142*	14	0.9
O=C(CCC(=O)Nc1ccccc1)NNC(=O)C(c1ccccc1)c1ccccc1	5	5	98	95	-4	1
CC(C)N1CCN(Cc2ccoc2)CC1CCO (stereo not drawn)	8	5	99	91	-2	1
CN(c1ccccc1)S(=O)(=O)c1cc(C(=O)OCC(N)=O)ccc1Cl	-2	-5	110	101	-7	1.1
SMILES	STAT1 blocker	STAT3 blocker	STAT3 activator	STAT1 activator	FLuc inhib CS	FLuc act counter
N/C(=N\OC(=O)c1ccccc1[N+](=O)[O-])c1ccccn1	6	18	94	94	69*	0.3
CCOc1ccc(-c2nnc(-c3cccs3)o2)cc1OCC	-26	5	99	124	4	1
CCNC(=S)Nc1ccc(-c2nc3ccccc3[nH]2)cc1	-38	15	91	132*	51*	0.5
CCc1nnc2c3cnn(-c4ccccc4)c3ncn12	-35	19	87	133*	32	0.7
COc1ccc(OC)c(N=c2oc3cc(O)ccc3cc2C(N)=O)c1	-18	18	88	116	0	1
Cc1ccc2nc(-c3ccc4c(c3)OCCO4)cc(C(=O)O)c2c1	1	5	101	99	74*	0.3
CC1CCCCN1C(=O)COc1ccc(F)cc1 (stereo not drawn)	-7	7	100	106	2	1
CCOC(=O)C1(Cc2cccc(OC)c2)CCCN(Cc2cc(C(C)C)n[nH]2)C1 (stereo not drawn)	3	-3	107	96	-4	1
O=C(Nc1ccc2c(c1)OCCO2)NC12CC3CC(CC(C3)C1)C2	-46	-14	112	142*	8	0.9
Fc1ccc(NC2=NCCCCC2)cc1	11	6	100	91	-2	1
COC(=O)c1ccc(-c2nc(-c3cccs3)no2)cc1	52*	91*	30	53	72*	0.3
Fc1ccc(NCc2cn3ccccc3n2)cc1	-38	12	93	135*	19	0.8
COC(=O)c1ccc(OCC(O)CN2C(=O)c3ccccc3S2(=O)=O)cc1 (stereo not drawn)	4	10	93	95	1	1
O=C(Cc1sc(Nc2ccccc2)nc1-c1ccccc1)NCc1ccccn1	-30	-2	106	130*	2	1
COc1ccccc1CNC(=S)NC1CCCC1	-2	3	96	102	-7	1.1
Cc1ccc(/C=C(\C#N)C(=O)NCC2CCCO2)o1 (stereo not drawn)	-6	24	83	105	-1	1
Brc1cccc(-c2nc(-c3ccncc3)no2)c1	-18	13	94	118	15	0.8
CCC(=O)Nc1sc(C(=O)Nc2ccccc2F)c(C)c1C(=O)OC	-36	17	89	131*	-9	1.1
O=c1oc2ccc(Br)cc2cc1-c1nc2ccccc2o1	-4	0	103	103	-3	1
CC(=C/c1ccc(C(C)C)cc1)/C=N/NC(=O)c1ccncc1	0	18	85	100	13	0.9
Cc1ccccc1OCCn1cnc2c(N)ncnc21	-32	21	84	129*	1	1
NS(=O)(=O)c1ccc2nc(NC(=O)c3ccc(Br)o3)sc2c1	-32	12	94	129*	31	0.7
CCS(=O)(=O)N1CCN(c2cc3c(cc2[N+](=O)[O-])n(C)c(=O)n3C)CC1	13	16	96	88	-3	1
Nc1ccc(-c2nc3ncccc3o2)c(Cl)c1	-52	26	84	145*	72*	0.3

Compound activity as filed in PubChem.
